The text below walks through data of ChEMBL document CHEMBL4270554, “Discovery of the cancer cell selective dual acting anti-cancer agent (Z)-2-(1H-indol-3-yl)-3-(isoquinolin-5-yl)acrylonitrile (A131)” (Eur J Med Chem, 2018).

Data set [1] relates to hTERT-BJ. The data set is described as follows: Induction of autophagy in human hTERT-BJ cells transformed with hTert, small t, shRNAs against p53 and pRb and H-RasV12-ER assessed as increase in LC3-2 to LC3-1 ratio at 5 uM after 24 hrs by immunoblot analysis relative to control. The format is functional. In a few lines: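 Fully transformed BJ fibroblasts (hTert, small t, shRNAs to p53 and pRb, H-RasV12-ER) grown at 37 °C, 5% CO2 in 10% FBS medium; treated 24 h at 5 μM. Triton lysis, 14% SDS-PAGE, LC3 immunoblot; LC3-II/LC3-I band ratio relative to DMSO-treated control, under 2-fold induction deemed insignificant.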

For data set [2], the system named is hTERT-BJ. The data set is described as follows: Inhibition of mitotic progression in human hTERT-BJ cells transformed with hTert, small t, shRNAs against p53 and pRb and H-RasV12-ER assessed as increase in phosphorylated histone H3 (Ser10) level at 5 uM after 24 hrs by immunoblot analysis relative to control. The format is functional. In a few lines:
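Fully transformed BJ fibroblasts (hTert, small t, shRNAs to p53 and pRb, H-RasV12-ER) treated 24 h at 5 μM. Immunoblot protocol as for HeLa. pH3 (Ser10) band intensity expressed as fold of DMSO control; under 2-fold counted as insignificant.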
For orientation: A western blot detects proteins with antibodies after separation by electrophoresis.

The nature of data set [3]: Antiproliferative activity against human BJ cells after 72 hrs by MTT assay. It is filed as cell-based. In a few lines: (§1)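 Cells cultured at 37 °C, 5% CO₂ in medium with 10% FBS and penicillin/streptomycin, used within 12-20 passages. Seeded at 2.5×10^3 cells/well for 24 h, then compound added from DMSO stocks at 200-fold final concentration (final DMSO 0.5% v/v). After 72 h, 0.5 mg/mL MTT for 3 h, formazan dissolved in DMSO, A570 read. IC50 from sigmoidal fit; three independent determinations.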
On the technique in general: Tetrazolium dyes change colour on reduction, which living cells bring about.

Data set [4] in a line: Antiproliferative activity against human WI38 cells after 72 hrs by MTT assay. It is filed as cell-based. To be noted: WI-38 cells. In outline:
as §1

Data set [5] is described as follows: Antiproliferative activity against human NCC24 cells after 72 hrs by MTT assay. It is filed as functional. In outline:
as §1

Data set [6] is described as follows: Antiproliferative activity against human NCC59 cells after 72 hrs by MTT assay. The format is functional. In a few lines:
as §1

For the next data set, the system named is AZ-521 cell line. The data set is described as follows: Antiproliferative activity against human AZ-521 cells after 72 hrs by MTT assay. It is filed as functional. The following applies: AZ-521, 72 h. In outline: as §1
The nature of data set [7]: Antiproliferative activity against human SGCC-GC38 cells after 72 hrs by MTT assay. It is filed as functional. In outline:
as §1

Another data set relates to NUGC-3. The data set is described as follows: Antiproliferative activity against human NUGC3 cells after 72 hrs by MTT assay. The format is functional. The following applies: NUGC-3, 72 h. In a few lines:
as §1

The subject of a further data set is DLD-1. The data set is described as follows: Antiproliferative activity against human DLD1 cells after 72 hrs by MTT assay. It is filed as functional. To be noted: DLD-1, 72 h. In outline:
as §1

The test system of the next data set is MDA-MB-231. The data set is described as follows: Antiproliferative activity against human MDA-MB-231 cells after 72 hrs by MTT assay. To be noted: MDA-MB-231, 72 h. It is filed as functional. In outline: as §1
Another data set relates to MCF7. The data set is described as follows: Antiproliferative activity against human MCF7 cells after 72 hrs by MTT assay. The following applies: MCF7, 72 h. The format is functional. In outline:
as §1

For the next data set, the system named is A549. The data set is described as follows: Antiproliferative activity against human A549 cells after 72 hrs by MTT assay. The format is functional. The following applies: A549, 72 h. In outline: as §1
In the next data set the test system is U2OS. The data set is described as follows: Antiproliferative activity against human U2OS cells after 72 hrs by MTT assay. It is filed as functional. In a few lines:
as §1

Data set [8] in a line: Antiproliferative activity against human SNU1750 cells after 72 hrs by MTT assay. It is filed as functional. In outline: as §1
The subject of the next data set is Salmonella typhimurium. The data set is described as follows: Genotoxicity in Salmonella typhimurium TA98 after 48 hrs in presence of S9 fraction by Ames test. The format is toxicity, organism-based. To be noted: salmonella enterica subsp. enterica serovar typhimurium, s9, 48 h. A general note: The Ames test uses bacterial strains that need an amino acid and regain growth without it when mutated back.

Data set [9] concerns BJ. The data set is described as follows: Antiproliferative activity against human BJ cells assessed as reduction in cell viability at 5 uM incubated for 2 days followed by compound washout measured after 11 days by cell counting method. It is filed as cell-based. To be noted: 48 h. In outline: (§2)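 Normal BJ fibroblasts synchronized in G1 by 2-day serum starvation (0.1% FBS), released into 10% FBS medium and exposed to 5 μM for 2, 4 or 11 days. After 2 or 4 days drug removed and growth continued in fresh medium up to 11 days. Total cell numbers by automated counter; mean ± S.D., n>6.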

Data set [10] deals with BJ. The data set is described as follows: Antiproliferative activity against human BJ cells assessed as reduction in cell viability at 5 uM incubated for 4 days followed by compound washout measured after 11 days by cell counting method. The format is cell-based. The following applies: 96 h. In a few lines: as §2
Data set [11] can be described thus: Half life in pooled male rat liver microsomes at 3 uM preincubated for 5 mins followed by NADPH addition measured after 45 mins by LC-MS/MS method. The format is ADME, microsome. In outline: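 Pooled female or male rat liver microsomes (0.3 mg protein/mL) with 3 μM substrate in 0.1 M phosphate buffer pH 7.4, pre-incubated 5 min at 37 °C, started with 1 mM NADPH. Samples at 0-45 min quenched in cold acetonitrile with internal standard, analysed by LC-MS/MS. Triplicates; midazolam positive control, no-NADPH negative control.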

For the next data set, the system named is HCT-15. The data set is described as follows: Antitumor activity against human HCT15 cells xenografted in BALB/c athymic nu/nu mouse assessed as tumor growth inhibition at 20 mg/kg, ip bid administered 12 days relative to control. The format is functional. To be noted: HCT-15, ip, 288 h, read-out: TGI. In a few lines:
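Female BALB/c nu/nu mice (5-7 weeks) given 5×10^6 HCT15 cells subcutaneously in flank. At 100–300 mm³, randomized into groups of 6. Dosed IP twice daily for 12 days at 20 mg/kg in 10% DMSO, 50% PEG400, deionized water pH 5.0, vs vehicle. Tumor volumes tracked; mean ± SEM, two-way ANOVA vs vehicle.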

In the next data set the test system is Mus musculus. The data set is described as follows: Toxicity in BALB/c athymic nu/nu mouse xenografted with human HCT15 cells assessed as effect on body weight at 20 mg/kg, ip bid administered 12 days. To be noted: in vivo, 288 h. The format is organism-based. In outline: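 Female BALB/c nu/nu mice aged 5–7 weeks, implanted subcutaneously in the flank with 5×10^6 HCT15 cells. At mean tumour 100–300 mm³, randomised into groups of 6. Given 20 mg/kg ip twice daily for 12 days, vehicle 10% DMSO/50% PEG400 in water pH 5.0.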

Data set [12] concerns HeLa. The data set is described as follows: Induction of autophagy in human HeLa cells assessed as increase in LC3-2 to LC3-1 ratio at 2.5 uM after 6 hrs by immunoblot analysis relative to control. The format is functional. In a few lines:
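HeLa cells exposed 6 h to test agent (0.625–10 μM series) or chloroquine (1.25–100 μM series) vs DMSO; lysed in 1% Triton buffer (25 mM Tris pH 8.0, 150 mM NaCl, DTT, protease/phosphatase inhibitors), 14% SDS-PAGE, immunoblot with anti-LC3, anti-pH3(Ser10), β-actin loading. LC3-II/LC3-I band intensity ratio expressed relative to DMSO control.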

For data set [13], the system named is HeLa. The data set is described as follows: Induction of autophagy in human HeLa cells assessed as increase in LC3-2 to LC3-1 ratio at 0.625 uM after 6 hrs by immunoblot analysis relative to control. It is filed as functional. In outline:
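HeLa cells were exposed for 6 h to the compound at 0.625, 1.25, 2.5, 5 or 10 µM, or to DMSO. Cells were lysed in 1% Triton buffer (pH 8.0) with protease and phosphatase inhibitors. Lysates were resolved by 14% SDS-PAGE and immunoblotted for LC3, with β-actin probed. The LC3-II/LC3-I band-intensity ratio was expressed relative to the DMSO control.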

Take `N#C/C(=C\c1cccc2cnccc12)c1c[nH]c2ccccc12`: the “fold change (FC)” value with hTERT-BJ [1] came out at 5; in the data set on hTERT-BJ [2] it was 7.3; with HeLa [12], 3; with HeLa [13], 1. For the same molecule, the values for the GI50 at 72 h in data set [3] and in data set [4] were 8.1 µM and 3.4 µM, respectively. The GI50 stood at 1.2 µM in data set [5]; 0.9 µM in data set [6]; 2.4 µM in the data set with AZ-521 cell line; 1.9 µM in data set [7]; 1 µM with NUGC-3; 1.2 µM with DLD-1. Moreover, the GI50 in the data set on MDA-MB-231 turned out to be 1.1 µM; in the data set on MCF7, 1.2 µM; in the data set on A549, 2 µM; in the data set on U2OS, 1.5 µM; in data set [8] it was 0.7 µM. The Activity result with Salmonella typhimurium, in the data set on BJ [9], with BJ [10] and in the data set with Mus musculus was “Non-Toxic” in each case. The molecule also yielded a half-life at 3 µM in data set [11] of 7.7 min. Moreover, the inhibition in vivo at 20 mg/kg in the data set with HCT-15 came out at 74%.

One may read the GI50 as the concentration giving 50% growth inhibition. Read a low GI50 as greater sensitivity of the cells. The term half-life denotes the time in which the quantity being followed falls by half. A high value points to slow decline.
